According to ChEMBL document CHEMBL3865841, “Photosensitizer (PS)-cyanine dye (CD) conjugates: Impact of the linkers joining the PS and CD moieties and their orientation in tumor-uptake and photodynamic therapy (PDT)” (Eur J Med Chem, 2016):
Calls of active or inactive are those of the source. The rule behind the calls is not given here.

Experiments:
[1] = tested on: Mus musculus; experiment: Toxicity in Balb/c mouse implanted with mouse Colon 26 cells assessed as morbidity at 2.5 to 3.5 umol/kg, iv preincubated for 24 hrs subsequent irradiation at 128 J/cm2 measured up to 60 days; assay type: organism-based; conditions: in vivo, 1440 h
How it was run: (§1)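 BALB/c mice carried s.c. Colon-26 tumours (1 × 10⁶ cells, right posterior shoulder) grown to 4–5 mm. Conjugates were given i.v. via the tail vein at 0.4–3.5 µmol/kg. At 24 h, unanaesthetised restrained mice received 665 nm laser light on a 1.1 cm spot (128 J/cm², 14 mW/cm²). Mice were observed daily for up to 60 days for death or morbidity, which led to euthanasia.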

[2] = Drug uptake in human U87 cell lysosomes assessed as color overlay at 0.25 to 2 uM after 4 to 24 hrs in dark by FluoSpheres yellow green dye-based confocal microscopic analysis; assay type: ADME, Lysosome; conditions: u-87mg atcc
How it was run: (§2)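 U87 glioblastoma cells seeded at 1.25 × 10⁵ in glass-bottom dishes, cultured 24–48 h, then given conjugate at 0.25, 0.5, 1.0 or 2.0 µM in the dark at 37°C for 4 h and 24 h. Co-stained with MitoTracker Red 2.5 nM for 10 min and FluoSpheres yellow/green 1/10,000 of a 1/10 stock for 24 h. Confocal imaging with excitation 488, 543 and 633 nm.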

[3] = Phototoxicity against mouse Colon 26 cells implanted in Balb/c mouse assessed as tumor cure incidents at 1.5 umol/kg, iv preincubated for 24 hrs with subsequent irradiation at 128 J/cm2 measured after 60 days; assay type: functional
How it was run: (§3)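 BALB/c mice bore s.c. Colon-26 tumors (1 × 10⁶ cells, shoulder) of 4–5 mm. Conjugate given i.v. via tail vein at 0.4, 0.75, 1.5, 2.5 or 3.5 µmol/kg. At 24 h unanesthetized mice got 665 nm laser, 128 J/cm², 14 mW/cm², 1.1 cm spot. Regrowth checked daily, volume L*W²/2. Cure = no palpable tumor by day 60; euthanasia at 400 mm³.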

[4] = Phototoxicity against mouse Colon 26 cells assessed as reduction in cell viability preincubated for 24 hrs with subsequent 4 J/cm2 irradiation measured after 48 hrs incubation in dark by MTT assay; assay type: functional, cell-based; conditions: Colon 26, light or radiation study
How it was run: (§4)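 Colon-26 (RPMI-1640, 10% FCS) or U87 (MEM, 10% FCS) cells at 5000/well were given conjugate at 0–4 µM for 24 h. Compounds were formulated in 1% Tween-80/D5W and diluted in medium. Cells were washed and refed, then irradiated at 4 J/cm², 3.2 mW/cm². Then 44 h at 37°C in the dark, MTT 4 h, DMSO, A560. EC50 at 4 J/cm². Colon-26: two independent experiments, triplicates.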

[5] = Phototoxicity against human U87 cells assessed as reduction in cell viability preincubated for 24 hrs with subsequent irradiation 4 J/cm2 followed by 48 hrs incubation in dark by MTT assay; assay type: functional, cell-based, U-87MG ATCC; conditions: U-87 MG, light or radiation study; how it was run: as §4
[6] = Drug uptake in mouse colon 26 cell mitochondria assessed as color overlay at 0.25 to 2 uM after 4 to 24 hrs in dark by mitotracker red dye-based confocal microscopic analysis; assay type: ADME; conditions: colon 26, 2 µM
How it was run: (§5)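 Colon-26 cells seeded at 1.25 × 10⁵ in glass-bottom dishes, cultured 24–48 h, then given conjugate at 0.25, 0.5, 1.0 or 2.0 µM in the dark at 37°C for 4 h and 24 h. Co-stained with MitoTracker Red 2.5 nM for 10 min and FluoSpheres yellow/green 1/10,000 of a 1/10 stock for 24 h. Media replaced before Leica TCS SP2 confocal imaging; excitation 488 (lysosome), 543 (mitochondria), 633 nm (HPPH).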

[7] = Drug uptake in human U87 cell mitochondria assessed as color overlay at 0.25 to 2 uM after 4 to 24 hrs in dark by mitotracker red dye-based confocal microscopic analysis; assay type: ADME; conditions: u-87mg atcc; how it was run: as §2
[8] = Ratio of drug uptake in tumor to skin in Balb/c mouse implanted with mouse Colon 26 cells at 0.3 umol/kg, iv after 24 hrs by reflectance spectroscopic analysis; assay type: ADME, organism-based; conditions: in vivo
[9] = tested on: Mus musculus; experiment: Toxicity in Balb/c mouse implanted with mouse Colon 26 cells assessed as mortality at 2.5 to 3.5 umol/kg, iv preincubated for 24 hrs subsequent irradiation at 128 J/cm2 measured up to 60 days; assay type: organism-based; conditions: in vivo, 1440 h; how it was run: as §1
[10] = Drug uptake in Balb/c mouse liver implanted with mouse Colon 26 cells at 0.3 umol/kg, iv after 24 hrs by reflectance spectroscopic analysis; assay type: ADME, organism-based; conditions: in vivo
[11] = Drug uptake in mouse colon 26 cell lysosomes assessed as color overlay at 0.25 to 2 uM after 4 to 24 hrs in dark by FluoSpheres yellow green dye-based confocal microscopic analysis; assay type: ADME, Lysosome; conditions: colon 26, 2 µM; how it was run: as §5
[12] = Phototoxicity against mouse Colon 26 cells implanted in Balb/c mouse assessed as tumor cure incidents at 3.5 umol/kg, iv pretreated for 24 hrs subsequent irradiation at 128 J/cm2 measured after 60 days relative to control; assay type: functional; how it was run: as §3
[13] = tested on: U-87MG ATCC; experiment: Phototoxicity against human U87 cells xenografted in immunocompromized nude mouse assessed as increase in tumor cure incidents at 1.5 umol/kg, iv preincubated for 24 hrs subsequent irradiation at 128 J/cm2 measured after 60 days; assay type: functional, organism-based
How it was run: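 Athymic nude mice bore s.c. U87 tumors (2 × 10⁶ cells) of 4–5 mm. Conjugate given i.v. at 1.5 µmol/kg. At 24 h post-injection tumors got 665 nm laser light, 128 J/cm², 14 mW/cm². Mice followed daily for regrowth; cure = no palpable tumor by day 60.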

[14] = tested on: Colon 26; experiment: Phototoxicity against mouse Colon 26 cells implanted in Balb/c mouse assessed as increase in tumor cure incidents at 0.75 to 1.5 umol/kg, iv preincubated for 24 hrs with subsequent irradiation at 128 J/cm2 measured up to 60 days; assay type: functional, organism-based; how it was run: as §3
[15] = Drug uptake in mouse Colon 26 cells at 1 uM after 24 hrs in dark by flow cytometry; assay type: ADME, cell-based; conditions: colon 26, 24 h
How it was run: (§6)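 Colon-26 or U87 cells seeded at 5.0 × 10⁵ per well, 24 h, then exposed to conjugate at 1 µM in the dark at 37°C for 24 h. Cells harvested, spun cold at 10°C, resuspended in cold 2% FCS in PBS, run on a BD LSR II. Analysis used the 405 nm violet laser with 780/60, 710/50 and 660/20 nm filters.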

[16] = Drug uptake in human U87 cells at 1 uM after 24 hrs in dark by flow cytometry; assay type: ADME, cell-based; conditions: u-87mg atcc; how it was run: as §6
[17] = Drug uptake in immunocompromized nude mouse tumor xenografted with human U87 cells at 0.03 umol/kg, iv after 24 to 72 hrs by reflectance spectroscopic analysis; assay type: ADME, organism-based, Neoplasm, U-87MG ATCC; conditions: in vivo
[18] = Drug uptake in mouse colon 26 cell lysosomes assessed as color overlay at 1 uM after 24 hrs in dark by FluoSpheres yellow green dye-based confocal microscopic analysis; assay type: ADME, Lysosome; conditions: colon 26, 24 h
How it was run: (§7)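 Colon-26 cells held with conjugate at 1 µM, imaged 24 h later by confocal microscopy. Lysosomal dye FluoSpheres yellow green at 1/100,000 dilution of commercial stock; mitochondrial MitoTracker Red at 2.5 nM for 10 min. Overlays of the conjugate signal with each organelle dye.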

[19] = Drug uptake in human U87 cell mitochondria assessed as color overlay at 1 uM after 24 hrs in dark by mitotracker red dye-based confocal microscopic analysis; assay type: ADME; conditions: u-87mg atcc
How it was run: (§8)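 U87 cells held with conjugate at 1 µM, imaged 24 h later by confocal microscopy. Lysosomal FluoSpheres yellow green at 1/100,000 dilution of commercial stock; MitoTracker Red 2.5 nM for 10 min. Overlays of the conjugate signal with each organelle dye.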

[20] = Drug uptake in mouse colon 26 cell mitochondria assessed as color overlay at 1 uM after 24 hrs in dark by mitotracker red dye-based confocal microscopic analysis; assay type: ADME; conditions: colon 26, 24 h; how it was run: as §7
[21] = Drug uptake in human U87 cell lysosomes assessed as color overlay at 1 uM after 24 hrs in dark by FluoSpheres yellow green dye-based confocal microscopic analysis; assay type: ADME, Lysosome; conditions: u-87mg atcc; how it was run: as §8

SMILES	Drug uptake [2]	Drug uptake [6]	Drug uptake [7]	Ratio [8]	Drug uptake [10]	Drug uptake [11]	Drug uptake [15]	Drug uptake [16]	Activity [1]	Activity [3] [%]	EC50 [4] [nM]	EC50 [5] [nM]	Activity [9]	Activity [12] [%]	Activity [13]	Activity [14]	also measured
CCCCCCOC(C)c1c(C)c2cc3nc(c4c5[nH]c(cc6nc(cc1[nH]2)C(C)=C6CC)c(C)c5C(=O)C4)[C@@H](CCC(=O)NCCNC(=O)c1cccc(SC2=C(/C=C/C4=[N+](CCCCS(=O)(=O)[O-])c5ccc6ccccc6c5C4(C)C)CCC/C2=C\C=C2\N(CCCCS(=O)(=O)O)c4ccc5ccccc5c4C2(C)C)c1)[C@@H]3C (stereo partly specified)	Active	Active	Active	2.5	Active	Active			Toxic	80	1580	570	Toxic				
CCCCCCOC(C)c1c(C)c2cc3nc(c4c5[nH]c(cc6nc(cc1[nH]2)C(C)=C6CC)c(C)c5C(=O)C4)[C@@H](CCC(=O)NCCNC(=O)c1ccc(SC2=C(/C=C/C4=[N+](CCCCS(=O)(=O)[O-])c5ccc6ccccc6c5C4(C)C)CCC/C2=C\C=C2\N(CCCCS(=O)(=O)O)c4ccc5ccccc5c4C2(C)C)cc1)[C@@H]3C (stereo partly specified)	Active	Active	Active	2	Active	Active			Toxic		2510	790	Toxic				
CCCCCCOC(C)c1c(C)c2cc3nc(c4c5[nH]c(cc6nc(cc1[nH]2)C(C)=C6CC)c(C)c5C(=O)C4)[C@@H](CCC(=O)NCCCCNC(=O)c1cccc(SC2=C(/C=C/C4=[N+](CCCCS(=O)(=O)[O-])c5ccc6ccccc6c5C4(C)C)CCC/C2=C\C=C2\N(CCCCS(=O)(=O)O)c4ccc5ccccc5c4C2(C)C)c1)[C@@H]3C (stereo partly specified)				6.5	Active		Active	Active		80	180	150			Active		Drug uptake [17]: Active; Drug uptake [18]: Active; Drug uptake [19]: Active; Drug uptake [20]: Active; Drug uptake [21]: Active
CCCCCCOC(C)c1c(C)c2cc3nc(c4c5[nH]c(cc6nc(cc1[nH]2)C(C)=C6CC)c(C)c5C(=O)C4)[C@@H](CCC(=O)NCCCCCCNC(=O)c1cccc(SC2=C(/C=C/C4=[N+](CCCCS(=O)(=O)[O-])c5ccc6ccccc6c5C4(C)C)CCC/C2=C\C=C2\N(CCCCS(=O)(=O)O)c4ccc5ccccc5c4C2(C)C)c1)[C@@H]3C (stereo partly specified)	Active	Active	Active	2.5	Active	Active					200	380		90		Active	

Second part, led by results:

Drug uptake [2]	Drug uptake [6]	Drug uptake [7]	Ratio [8]	Drug uptake [10]	Drug uptake [11]	Drug uptake [15]	Drug uptake [16]	SMILES	Activity [1]	Activity [3] [%]	EC50 [4] [nM]	EC50 [5] [nM]	Activity [9]	Activity [12] [%]	Activity [13]	Activity [14]	also measured
Active	Active	Active	2.3	Active	Active			CCCCCCOC(C)c1c(C)c2cc3nc(c4c5[nH]c(cc6nc(cc1[nH]2)C(C)=C6CC)c(C)c5C(=O)C4)[C@@H](CCC(=O)NCCCCCCNC(=O)c1ccc(SC2=C(/C=C/C4=[N+](CCCCS(=O)(=O)[O-])c5ccc6ccccc6c5C4(C)C)CCC/C2=C\C=C2\N(CCCCS(=O)(=O)O)c4ccc5ccccc5c4C2(C)C)cc1)[C@@H]3C (stereo partly specified)			720	590		70	Active	Active	
Active	Active	Active	10	Active	Active	Active	Active	CCCCCCOC(C)c1c(C)c2cc3nc(c4c5[nH]c(cc6nc(cc1[nH]2)C(C)=C6CC)c(C)c5C(=O)C4)[C@@H](CCC(=O)NCCCCNC(=O)c1ccc(SC2=C(/C=C/C4=[N+](CCCCS(=O)(=O)[O-])c5ccc6ccccc6c5C4(C)C)CCC/C2=C\C=C2\N(CCCCS(=O)(=O)O)c4ccc5ccccc5c4C2(C)C)cc1)[C@@H]3C (stereo partly specified)		20	130	290					
